Data published in PMC4437839 (Chemical research in toxicology, 2015).
Entries after “also recorded” stand apart in the source; their conditions may differ.

What was measured:
2′-Deoxyguanosine (dG) = experiment: Trapping reactive N-oxidized electrophiles of PhIP with dG; conditions: 42 nmol, dG 1 mg/mL, pH 8.0, 37 °C, 1 h; total ion counts at MS3 (Fig. 3)
albumin in human plasma = albumin in human plasma (Homo sapiens, UniProt P02768); conditions: for level of LQQC*[SOPhIP]PF formed, comparison between the three metabolites: albumin in human plasma or commercial human albumin, p=0.231, one-way ANOVA; for LQQC*[SO2PhIP]PFEDHVK levels, N-acetoxy-PhIP versus HONH-PhIP: human plasma, p>0.05, t-test
Chain of albumin in human plasma (P02768 25-609): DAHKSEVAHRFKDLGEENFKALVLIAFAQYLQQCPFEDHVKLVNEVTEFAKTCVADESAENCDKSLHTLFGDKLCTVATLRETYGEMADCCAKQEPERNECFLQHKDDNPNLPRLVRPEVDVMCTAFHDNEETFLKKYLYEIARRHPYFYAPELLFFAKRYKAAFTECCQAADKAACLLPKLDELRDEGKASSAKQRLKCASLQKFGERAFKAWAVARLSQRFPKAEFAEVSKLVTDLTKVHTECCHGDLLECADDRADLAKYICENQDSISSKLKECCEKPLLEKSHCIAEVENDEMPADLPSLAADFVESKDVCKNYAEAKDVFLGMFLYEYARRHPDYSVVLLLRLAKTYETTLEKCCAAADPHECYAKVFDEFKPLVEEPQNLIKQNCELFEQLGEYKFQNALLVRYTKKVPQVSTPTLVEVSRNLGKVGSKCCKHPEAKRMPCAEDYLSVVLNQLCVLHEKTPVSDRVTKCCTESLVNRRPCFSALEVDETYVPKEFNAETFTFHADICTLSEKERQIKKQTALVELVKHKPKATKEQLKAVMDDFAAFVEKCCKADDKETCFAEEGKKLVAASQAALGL

Hb = conditions: humans, radiolabelled 14C-PhIP; cited from earlier work
[1] = biological target: albumin in human hepatocytes culture (Homo sapiens, UniProt P02768); experiment: Albumin PhIP adducts and Cys34SO3H in human hepatocytes; assay type: cell-based
Chain of albumin in human hepatocytes culture (P02768 25-609): as above
Summary of the method: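 Primary human hepatocytes (two-step collagenase perfusion) seeded at 3×10^6 viable cells/19.5-cm2 dish in Williams' medium with βME-pre-reduced human albumin (1 g/L) replacing FCS; exposed 24 h to PhIP or 1:1 PhIP:[2H5]-PhIP (50 µM). Medium albumin ethyl acetate-extracted, ethanol-precipitated, kit-isolated, desalted; trypsin/chymotrypsin digested (37 °C, 20 h); C18 SPE; mass-tag data-dependent, then targeted UPLC-ESI/MS2.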

albumin = conditions: humans; cited from earlier work
NAT1 = conditions: cited from earlier work
SULT1A1 = conditions: cited from earlier work
NAT2 = conditions: cited from earlier work
[2] = N-sulfooxy-PhIP modified albumin, unpublished observations

With `CC(=O)ONc1nc2ncc(-c3ccccc3)cc2n1C` [N-acetoxy-PhIP, N-(acetyloxy)-2-amino-1-methyl-6-phenylimidazo[4,5-b]pyridine, reference compound] the “relative amount of dG-C8-PhIP formation” value (2′-Deoxyguanosine (dG)) was “greatest amount”, the “level of LQQC*[SOPhIP]PF formed, comparison between the three metabolites” value (from here on “level of LQQC*[SOPhIP]PF formed”) (albumin in human plasma) was “no statistically significant difference” and the “LQQC*[SO2PhIP]PFEDHVK levels, N-acetoxy-PhIP versus HONH-PhIP” value (albumin in human plasma) was “no significant difference”.
For `Cn1c(N)nc2ncc(-c3ccccc3)cc21` [PhIP, 2-amino-1-methyl-6-phenylimidazo[4,5-b]pyridine], the “PhIP binding to Hb” value (Hb) is given as “very low”, the “PhIP and 5-HO-PhIP in the proteolytic digests of albumin” value ([1]; PhIP 50 µM, 24 h (Figs. 8A, 8B)) is given as “detected” and the “Y*[desaminoPhIP]TK (Tyr411) and LQQC*[desaminoPhIP]PF (Cys34) adducts” value ([1]; PhIP 50 µM, tryptic/chymotryptic digest (Fig. 9)) is given as “both adducts were identified”. For the same compound, the “albumin-PhIP peptide adducts at Cys34 or Trp214” value ([1]; PhIP or PhIP:[2H5]-PhIP 50 µM, 24 h, data-dependent and targeted MS2) was “failed to detect; also recorded: below the limit of detection”, the “LQQC*[SO2PhIP]PFEDHVK after m-CPBA oxidation of albumin” value ([1]; albumin isolated from hepatocytes, targeted MS2) was “failed to detect; also recorded: not detected” and the “binding of PhIP to albumin” value (albumin) was “up to several percent of the ingested dose”.
For `Cn1c(NOS(=O)(=O)O)nc2ncc(-c3ccccc3)cc21` [N-sulfooxy-PhIP, N-sulfooxy-2-amino-1-methyl-6-phenylimidazo[4,5-b]pyridine], the “relative amount of dG-C8-PhIP formation” value (2′-Deoxyguanosine (dG)) was “lower level”, the “level of W[PhIP] adduct relative to signal of C[SO2PhIP]” value (albumin in human plasma; 3-enzyme digest, ion counts (Fig. 7)) was “about half” and the “ion counts of H[PhIP], fold lower than counts of W[PhIP]” value (albumin in human plasma; [2]) was 5 folder. For the same compound, the “ion counts of H[PhIP], fold lower than ion counts of C[SO2PhIP]” value (albumin in human plasma; [2]) was 10 fold, the “level of LQQC*[SOPhIP]PF formed” value (albumin in human plasma) was “no statistically significant difference” and the “level of Trp[PhIP] relative to N-acetoxy-PhIP or HONH-PhIP treated human plasma” value (albumin in human plasma; pronase E/leucine aminopeptidase/prolidase digest, ion counts (Fig. 7B)) was 3 x.
In the case of `Cn1c(NO)nc2ncc(-c3ccccc3)cc21` [HONH-PhIP, 2-hydroxyamino-1-methyl-6-phenylimidazo[4,5-b]pyridine], the “bioactivation by NAT1” value (NAT1) is given as “poorly bioactivated”, the “relative amount of dG-C8-PhIP formation” value (2′-Deoxyguanosine (dG)) is given as “lastly” and the “level of LQQC*[SOPhIP]PF formed” value (albumin in human plasma) is given as “no statistically significant difference”. The “LQQC*[SO2PhIP]PFEDHVK levels, N-acetoxy-PhIP versus HONH-PhIP” value (albumin in human plasma) was “no significant difference”, the “bioactivation by SULT1A1” value (SULT1A1) was “highly effective” and the “bioactivation by NAT2” value (NAT2) was “poorly bioactivated”.
